Measured values as given in ChEMBL document CHEMBL3351398, “Discovery of a Potent and Selective DGAT1 Inhibitor with a Piperidinyl-oxy-cyclohexanecarboxylic Acid Moiety” (ACS Med Chem Lett, 2014).

Experiments:
[1] = target: T1, Diacylglycerol O-acyltransferase 1 (Homo sapiens, UniProt O75907); test: Inhibition of human DGAT1
T1 sequence (O75907 whole entry): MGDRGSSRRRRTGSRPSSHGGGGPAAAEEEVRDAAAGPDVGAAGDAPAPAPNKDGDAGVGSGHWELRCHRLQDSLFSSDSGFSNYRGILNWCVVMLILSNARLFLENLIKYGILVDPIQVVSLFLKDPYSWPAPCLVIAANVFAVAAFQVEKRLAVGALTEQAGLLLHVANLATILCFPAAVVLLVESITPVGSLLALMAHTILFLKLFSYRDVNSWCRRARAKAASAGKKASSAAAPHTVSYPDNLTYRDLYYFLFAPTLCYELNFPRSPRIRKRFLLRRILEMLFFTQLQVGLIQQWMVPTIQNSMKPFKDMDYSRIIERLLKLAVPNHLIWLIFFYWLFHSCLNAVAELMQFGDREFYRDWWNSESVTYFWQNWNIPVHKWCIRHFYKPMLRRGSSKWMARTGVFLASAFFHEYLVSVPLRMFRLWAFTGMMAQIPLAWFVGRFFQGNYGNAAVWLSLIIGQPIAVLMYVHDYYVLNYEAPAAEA

[2] = target: T2, Sterol O-acyltransferase 1 (Homo sapiens, UniProt P35610); test: Inhibition of human ACAT1
T2 sequence (P35610 whole entry): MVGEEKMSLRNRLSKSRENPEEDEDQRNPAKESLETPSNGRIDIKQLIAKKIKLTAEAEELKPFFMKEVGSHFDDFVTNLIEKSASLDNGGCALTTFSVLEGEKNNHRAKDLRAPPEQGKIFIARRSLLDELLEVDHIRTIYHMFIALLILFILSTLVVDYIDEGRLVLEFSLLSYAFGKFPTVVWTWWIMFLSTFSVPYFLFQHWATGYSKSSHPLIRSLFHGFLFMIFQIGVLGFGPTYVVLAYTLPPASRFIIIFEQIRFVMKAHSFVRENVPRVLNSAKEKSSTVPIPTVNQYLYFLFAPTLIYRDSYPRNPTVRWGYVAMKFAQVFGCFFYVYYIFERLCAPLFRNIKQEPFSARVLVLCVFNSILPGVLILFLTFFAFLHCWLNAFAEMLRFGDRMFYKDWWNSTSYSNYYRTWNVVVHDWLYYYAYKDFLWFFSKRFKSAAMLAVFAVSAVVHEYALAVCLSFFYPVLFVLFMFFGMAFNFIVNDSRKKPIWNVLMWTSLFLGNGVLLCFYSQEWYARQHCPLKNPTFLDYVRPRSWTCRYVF

[3] = system: Mus musculus; test: Inhibition of plasma triglyceride accumulation in mouse at 10 mg/kg, po dosed 2 hrs before lipid challenge and measured at 18 hrs by lipid tolerance test; type: functional
How it was run: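 Mouse lipid tolerance test measuring plasma triglyceride excursion. Dosing was 10 mpk oral, with triglyceride reduction read at 18 h.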

[4] = Unbound fraction in mouse plasma; type: ADME, cell-free
[5] = system: Rattus norvegicus; test: Inhibition of plasma triglyceride accumulation in Sprague-Dawley rat at 3 mg/kg, po dosed 2 hrs before lipid challenge and measured at 18 hrs by lipid tolerance test; type: functional
How it was run: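 Rat lipid tolerance test at oral doses of 1 and 3 mpk. Reduction of lipid excursion was normalized to a reference DGAT1 inhibitor given at 10 mpk, set as 100%. Plasma drug levels were the parent and its cis isomer combined, measured 4 h after oral dosing.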

[6] = system: Salmonella typhimurium; test: Induction of mutagenicity in Salmonella typhimurium TA100 assessed as increase in number of revertants in presence of metabolic activation; type: toxicity, organism-based; conditions: salmonella enterica subsp. enterica serovar typhimurium
How it was run: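 Microbial reverse-mutation (Ames) test in strains TA1535, TA98 and TA100, with and without metabolic activation. The concentration range was 30 to 5000 μg/plate. A positive call required a 2-fold or greater increase in revertants relative to the solvent control.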

[7] = Half life in Sprague-Dawley rat at 1 mg/kg, iv or 2 mg/kg, po; type: ADME, organism-based; conditions: in vivo
[8] = AUC in Sprague-Dawley rat at 2 mg/kg, po; type: ADME, organism-based; design: dose 2 mg/kg, route oral; conditions: plasma
[9] = system: Rattus norvegicus; test: AUC in Sprague-Dawley rat assessed as cis-4-((1-(5-(5-(trifluoromethyl)-1H-benzo[d]imidazol-2-yl)pyridin-2-yl)piperidin-4-yl)oxy)cyclohexanecarboxylic acid rat at 2 mg/kg, po; type: ADME, organism-based, Plasma; design: dose 2 mg/kg, route oral; conditions: in vivo
[10] = Volume of distribution at steady state in Beagle dog at 1 mg/kg, iv or 4 mg/kg, po; type: ADME, organism-based, Canis lupus familiaris; conditions: in vivo, read-out: Vdss
How it was run: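 Beagle dogs were dosed 1 mg/kg iv as a solution in 30% captisol (pH 8) and 4 mg/kg po in methylcellulose. Pharmacokinetic parameters were derived from these dosings.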

[11] = system: Canis familiaris; test: AUC in Beagle dog assessed as cis-4-((1-(5-(5-(trifluoromethyl)-1H-benzo[d]imidazol-2-yl)pyridin-2-yl)piperidin-4-yl)oxy)cyclohexanecarboxylic acid at 4 mg/kg, po; type: ADME, organism-based, Canis lupus familiaris, Plasma; design: dose 4 mg/kg, route oral; conditions: in vivo
How it was run: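 Single-dose pharmacokinetics. Beagle dogs were dosed at 1 mg/kg iv as a solution in 30% captisol (pH 8) and at 4 mg/kg po in 0.5 methylcellulose.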

[12] = Drug level in small intestine of C57BL/6 mouse at 10 mg/kg, po after 3 hrs; type: ADME, organism-based; design: dose 10 mg/kg, route oral; conditions: read-out: Drug uptake
How it was run: (§1)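 Tissue distribution in C57BL/6 mice. A single oral dose of 10 mg/kg was given as a solution in EtOH/PEG400/water (10:50:40). Parent and its cis isomer were both measured, in μM, in plasma, liver, small intestine, adipose fat and skin at 3 h and 24 h.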

[13] = Drug level in plasma of C57BL/6 mouse at 10 mg/kg, po after 24 hrs; type: ADME, organism-based; design: dose 10 mg/kg, route oral; how it was run: as §1
[14] = Drug level in small intestine of C57BL/6 mouse at 10 mg/kg, po after 24 hrs; type: ADME, organism-based; design: dose 10 mg/kg, route oral; conditions: read-out: Drug uptake; how it was run: as §1
[15] = system: Plasma; test: Drug level in plasma of C57BL/6 mouse assessed as cis-4-((1-(5-(5-(trifluoromethyl)-1H-benzo[d]imidazol-2-yl)pyridin-2-yl)piperidin-4-yl)oxy)cyclohexanecarboxylic acid level at 10 mg/kg, po after 24 hrs; type: ADME, organism-based; design: dose 10 mg/kg, route oral; conditions: in vivo; how it was run: as §1
[16] = system: Intestine; test: Drug level in small intestine of C57BL/6 mouse assessed as cis-4-((1-(5-(5-(trifluoromethyl)-1H-benzo[d]imidazol-2-yl)pyridin-2-yl)piperidin-4-yl)oxy)cyclohexanecarboxylic acid level at 10 mg/kg, po after 24 hrs; type: ADME, organism-based; design: dose 10 mg/kg, route oral; conditions: in vivo, read-out: Drug uptake; how it was run: as §1
[17] = Drug level in adipose fat of C57BL/6 mouse assessed as cis-4-((1-(5-(5-(trifluoromethyl)-1H-benzo[d]imidazol-2-yl)pyridin-2-yl)piperidin-4-yl)oxy)cyclohexanecarboxylic acid level at 10 mg/kg, po after 24 hrs; type: ADME, organism-based, Adipose tissue; design: dose 10 mg/kg, route oral; conditions: in vivo, read-out: Drug uptake; how it was run: as §1
[18] = system: Zone of skin; test: Drug level in skin of C57BL/6 mouse assessed as cis-4-((1-(5-(5-(trifluoromethyl)-1H-benzo[d]imidazol-2-yl)pyridin-2-yl)piperidin-4-yl)oxy)cyclohexanecarboxylic acid level at 10 mg/kg, po after 24 hrs; type: ADME, organism-based; design: dose 10 mg/kg, route oral; conditions: in vivo, read-out: Drug uptake; how it was run: as §1
[19] = system: Intestine; test: Drug level in small intestine of C57BL/6 mouse assessed as cis-4-((1-(5-(5-(trifluoromethyl)-1H-benzo[d]imidazol-2-yl)pyridin-2-yl)piperidin-4-yl)oxy)cyclohexanecarboxylic acid level at 10 mg/kg, po after 3 hrs; type: ADME, organism-based; design: dose 10 mg/kg, route oral; conditions: in vivo, read-out: Drug uptake; how it was run: as §1
[20] = Drug level in adipose fat of C57BL/6 mouse assessed as cis-4-((1-(5-(5-(trifluoromethyl)-1H-benzo[d]imidazol-2-yl)pyridin-2-yl)piperidin-4-yl)oxy)cyclohexanecarboxylic acid level at 10 mg/kg, po after 3 hrs; type: ADME, organism-based, Adipose tissue; design: dose 10 mg/kg, route oral; conditions: in vivo, read-out: Drug uptake; how it was run: as §1

IC50 [1]: 3.9 nM
IC50 [2]: > 10000 nM
fraction unbound [4]: 0.078
half-life [7]: 54.6 min
AUC [8]: 1 µM·h
AUC [9]: 0.97 µM·h
Vd [10]: 4.54 L/kg
AUC [11]: 0.11 µM·h
concentration at 3 h [12]: 36600 nM
concentration at 24 h [13]: < 10 nM
concentration at 24 h [14]: 711 nM
concentration [15]: < 10 nM
concentration [16]: 76 nM
concentration [17]: < 10 nM
concentration [18]: 18 nM
concentration [19]: 5030 nM
concentration [20]: 21 nM
Compound: O=C(O)[C@H]1CC[C@H](OC2CCN(c3ccc(-c4nc5cc(C(F)(F)F)ccc5[nH]4)cn3)CC2)CC1
inhibition in vivo at 10 mg/kg [3]: 89%
inhibition in vivo at 3 mg/kg [5]: 80%
Activity [6]: Non-toxic
